# Measured values as given in ChEMBL document CHEMBL2390912, “Aromatic glycosyl disulfide derivatives: evaluation of their inhibitory activities against Trypanosoma cruzi” (Bioorg Med Chem Lett, 2013).
# How the values were obtained:
# Trypanosoma cruzi [1] = experiment: Trypanocidal activity against Trypanosoma cruzi Y trypomastigotes infected in human HeLa cells at 4 degC after 18 hrs by hemocytometric analysis; assay type: functional, organism-based
# Trypanosoma cruzi [2] = experiment: Trypanocidal activity against Trypanosoma cruzi Y trypomastigotes infected in human HeLa cells at 37 degC after 18 hrs by resazurin assay; assay type: functional, organism-based
# How it was run: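 Tissue culture-derived trypomastigotes treated for 18 h at 37 °C. Read-out by fluorescence.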
compound,measurement,setting,value
O=C(Cn1ccnc1[N+](=O)[O-])NCc1ccccc1 [BENZNIDAZOLE],IC50,Trypanosoma cruzi [1],≥ 500 µM
same,IC50,Trypanosoma cruzi [2],25.6 µM
